Calls of active or inactive are those of the source. The calls are words filed in the database; no cut-off is given here.
Tests used:
HepG2 = assay: Cytotoxicity against human HepG2 cells assessed as inhibition of cell proliferation after 72 hrs by MTT assay; format: functional, cell-based; conditions: HepG2, 72 h
Outline: (§1)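 Cells, 5×10^3 per well, exposed in triplicate at 37 °C; DMSO-only wells as controls (0.1% v/v DMSO in all cell work). After 68 h, MTT (5 mg/mL stock) was added for a further 4 h. Overnight solubilisation at 37 °C in 10% SDS/5% isobutanol/0.1% HCl, then A570 read.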

Thioredoxin reductase [1] = molecular target: T1, Thioredoxin reductase (Homo sapiens, UniProt Q16881+Q9NNW7+Q86VQ6); assay: Inhibition of TrxR in human HeLa cells by Trx-mediated insulin reduction assay
A549 = assay: Cytotoxicity against human A549 cells assessed as inhibition of cell proliferation after 72 hrs by MTT assay; format: functional, cell-based; conditions: A549, 72 h; outline: as §1
HeLa = assay: Cytotoxicity against human HeLa cells assessed as inhibition of cell proliferation after 72 hrs by MTT assay; format: functional, cell-based; outline: as §1
[2] = molecular target: Thioredoxin reductase 1 (Rattus norvegicus) (UniProt O89049); assay: In vitro inhibition of NADPH-reduced TrxR (unknown origin) after 2 hrs incubation by microplate reader
[3] = Cytotoxicity against human HL60 cells assessed as inhibition of cell proliferation after 72 hrs by MTT assay; format: functional, cell-based; conditions: HL-60, 72 h; outline: as §1
[4] = Cytotoxicity against human […] cells assessed as inhibition of cell proliferation after 72 hrs by MTT assay; format: functional, cell-based; outline: as §1
Thioredoxin reductase [5] = molecular target: T1, Thioredoxin reductase; assay: Inhibition of TrxR in human HeLa cells after 48 hrs by TRFS-green based fluorescence microscopy; format: cell-based
Outline: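 Live HeLa cells exposed to compound for 44 h, then to TRFS-green (10 μM) for a further 4 h. Green fluorescence, which tracks cellular TrxR activity, imaged alongside phase contrast.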

[6] = In vitro inhibition of TrxR U498C mutant (unknown origin) up to 40 uM after 2 hrs incubation by microplate reader
Thioredoxin reductase [7] = molecular target: T1, Thioredoxin reductase; assay: Inhibition of TrxR in human HeLa cells after 48 hrs by end point reduction assay; format: cell-based
Outline: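 HeLa cells treated 48 h, lysed in RIPA buffer and protein measured by Bradford. Lysate (20 μg) incubated 30 min at 37 °C with 0.3 mM insulin, 660 μM NADPH and 15 μM E. coli Trx (pH 7.6). Stopped with DTNB in 6 M guanidine-HCl; A412 minus Trx-free blank, as % of DMSO control.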

Thioredoxin reductase 1 (Rattus norvegicus), sequence (O89049 whole entry, looked up): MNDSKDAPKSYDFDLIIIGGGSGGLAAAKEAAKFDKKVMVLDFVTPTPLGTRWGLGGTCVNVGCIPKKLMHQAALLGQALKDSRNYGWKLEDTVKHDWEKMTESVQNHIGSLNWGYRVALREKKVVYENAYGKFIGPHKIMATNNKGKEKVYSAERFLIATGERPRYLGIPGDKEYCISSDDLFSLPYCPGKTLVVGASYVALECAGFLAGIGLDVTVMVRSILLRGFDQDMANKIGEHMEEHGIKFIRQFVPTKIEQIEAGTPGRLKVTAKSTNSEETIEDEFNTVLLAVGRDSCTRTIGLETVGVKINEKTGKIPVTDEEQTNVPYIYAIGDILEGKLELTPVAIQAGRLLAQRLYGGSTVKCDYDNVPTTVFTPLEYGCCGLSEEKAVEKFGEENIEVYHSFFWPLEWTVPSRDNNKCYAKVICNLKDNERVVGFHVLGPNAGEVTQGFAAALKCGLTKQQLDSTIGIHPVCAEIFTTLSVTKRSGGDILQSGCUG

Structure (SMILES)	IC50 (HepG2) [µM]	IC50 (A549) [µM]	IC50 (HeLa) [µM]	other results
COc1cc(O)c(CC=C(C)C)c(O)c1C(=O)/C=C/c1ccc(O)cc1 [XANTHOHUMOL]	35	30.5	40.4	IC50 (Thioredoxin reductase [1]): > 40 µM
COc1cc(/C=C/C(=O)c2c(O)cc(O)cc2OC)cc(OC)c1	17.6	34	13.3	
COc1cc(OC)c(C(=O)/C=C/c2ccc(Cl)cc2)c(OC)c1				inhibition [2]: Active
COc1cc(/C=C/C(=O)c2c(OC)cc(OC)cc2OC)cc(OC)c1	9	10.1	9.2	
COc1cc(OC)c(C(=O)/C=C/c2cc(OC)c(OC)cc2OC)c(OC)c1	23.8	45.1	40.5	
COc1cc(O)c(CC=C(C)C)c(O)c1C(=O)/C=C/c1ccc([N+](=O)[O-])cc1	12.4	31.2	29.7	
COc1cc(O)cc(O)c1C(=O)/C=C/c1ccc(C)cc1	> 50	> 50	> 50	
COc1ccc(/C=C/C(=O)c2c(OC)cc(O)c(CC=C(C)C)c2O)c(OC)c1OC	14.8	18	> 50	
COc1cc(O)cc(O)c1C(=O)/C=C/c1ccc(O)c(O)c1	28.7	11.8	21.3	
COc1cc(OC)c(OC)cc1/C=C/C(=O)c1c(O)cc(O)cc1OC	18.7	34.2	37.8	
COc1cc(O)cc(O)c1C(=O)/C=C/c1ccc(Cl)cc1	12.2	18.2	17	
COc1cc(OC)c(C(=O)/C=C/c2ccc(C)cc2)c(OC)c1	18.4	15	17	
COc1cc(OC)c(C(=O)/C=C/c2ccc(N)cc2)c(OC)c1	45.2	> 50	> 50	
COc1cc(OC)c(C(=O)/C=C/c2ccc(OC)c(OC)c2)c(OC)c1	11.6	39.1	18.1	
COc1ccccc1/C=C/C(=O)c1c(OC)cc(O)c(CC=C(C)C)c1O	14.6	12.5	19.7	
COc1cc(OC)c(OC)cc1/C=C/C(=O)c1c(OC)cc(O)c(CC=C(C)C)c1O	> 50	14.4	> 50	
COc1cc(OC)c(C(=O)/C=C/c2ccc(O)cc2)c(OC)c1	37	49.4	40.6	
COc1ccc(/C=C/C(=O)c2c(OC)cc(O)c(CC=C(C)C)c2O)cc1OC	13.8	15.7	27.7	
COc1ccc(/C=C/C(=O)c2c(O)cc(O)cc2OC)cc1	18.1	> 50	47.7	
COc1cc(/C=C/C(=O)c2c(OC)cc(O)c(CC=C(C)C)c2O)cc(OC)c1OC	> 50	> 50	> 50	
COc1cc(/C=C/C(=O)c2c(O)cc(O)cc2OC)cc(OC)c1OC	20.4	28.4	18.9	

Structure (SMILES)	IC50 (HepG2) [µM]	IC50 (A549) [µM]	IC50 (HeLa) [µM]	other results
COc1cc(O)c(CC=C(C)C)c(O)c1C(=O)/C=C/c1ccc(O)c(O)c1	15.2	16.1	38.1	
COc1cc(OC)c(C(=O)/C=C/c2ccc(C(F)(F)F)cc2)c(OC)c1	9.7	14.2	5.1	inhibition [2]: Active; IC50 [3]: 6.5 µM; IC50 [4]: 15.7 µM
COc1cc(/C=C/C(=O)c2c(OC)cc(O)c(CC=C(C)C)c2O)ccc1O	21.7	11.8	33.8	
COc1ccc(/C=C/C(=O)c2c(O)cc(O)cc2OC)cc1OC	18.5	> 50	49.5	
COc1cc(/C=C/C(=O)c2c(O)cc(O)cc2OC)ccc1O	> 50	> 50	> 50	
COc1ccccc1/C=C/C(=O)c1c(O)cc(O)cc1OC	15.3	47.7	43.6	
COc1cc(OC)c(C(=O)/C=C/c2ccc(O)c(O)c2)c(OC)c1	27.5	8.2	15.8	
COc1ccc(/C=C/C(=O)c2c(OC)cc(O)c(CC=C(C)C)c2O)cc1	32.4	38	> 50	
COc1cc(OC)c(C(=O)/C=C/c2cc(OC)c(OC)c(OC)c2)c(OC)c1	16.5	22.3	9.9	
COc1cc(O)c(CC=C(C)C)c(O)c1C(=O)/C=C/c1ccc(Cl)cc1	10.1	11.8	16.5	
COc1cc(O)cc(O)c1C(=O)/C=C/c1ccc(O)cc1 [HELICHRYSETIN]	40.2	> 50	48.1	
COc1cc(O)cc(O)c1C(=O)/C=C/c1ccc([N+](=O)[O-])cc1	41	> 50	> 50	
COc1cc(O)c(CC=C(C)C)c(O)c1C(=O)/C=C/c1ccc(C(F)(F)F)cc1	6.5	11.1	6.8	inhibition [2]: Active; IC50 [3]: 5.3 µM; IC50 [4]: 10.7 µM
COc1cc(O)c(CC=C(C)C)c(O)c1C(=O)/C=C/c1cccc([N+](=O)[O-])c1	16.6	15	16.5	
COc1cc(O)cc(O)c1C(=O)/C=C/c1ccc(C(F)(F)F)cc1	14.1	15.4	9.5	
COc1cc(OC)c(C(=O)/C=C/c2ccccc2OC)c(OC)c1	16.3	19.8	19.6	
COc1cc(OC)c(C(=O)/C=C/c2cccc([N+](=O)[O-])c2)c(OC)c1				IC50 [2]: 12.8 µM; IC50 (Thioredoxin reductase [1]): 3.5 µM; inhibition (Thioredoxin reductase [5]): Dose-dependent effect; inhibition [6]: inactive; inhibition (Thioredoxin reductase [7]): Dose-dependent effect
COc1cc(OC)c(C(=O)/C=C/c2ccc(O)c(OC)c2)c(OC)c1	17	43.8	44.9	
COc1cc(O)cc(O)c1C(=O)/C=C/c1cccc([N+](=O)[O-])c1	16.3	36.8	15.5	inhibition [2]: Active; IC50 [3]: 5.9 µM; IC50 [4]: 20.1 µM
COc1cc(OC)c(C(=O)/C=C/c2ccc(OC)c(OC)c2OC)c(OC)c1	> 50	44.3	> 50	

— ChEMBL document CHEMBL3414420, “Synthesis of xanthohumol analogues and discovery of potent thioredoxin reductase inhibitor as potential anticancer agent” (J Med Chem, 2015)
